Experiments:
A. baumannii ATCC 19606 [1] = assay: Disk diffusion assay; assay type: cell-based; details: Ab ATCC 19606, 20 μg on blank disc (Ø = 0.6 cm), 24 h
Summary of the method: (§1)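 The test compound (20 µg) was loaded onto a blank 0.6 cm disc and placed on an agar plate inoculated with the bacterium. The plate was incubated for 24 h, and the diameter of the bacteria-free zone around the disc was measured in cm. Saline was included as a control.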

Ab ATCC 19606 = details: broth microdilution, mass basis; data with * ref [21]; cited from earlier work
P. aeruginosa ATCC 27853 = assay: Disk diffusion assay; assay type: cell-based; details: Pa ATCC 27853, 20 μg on blank disc (Ø = 0.6 cm), 24 h
Summary of the method: as §1

A. baumannii ATCC 19606 [2] = assay: Time-kill study; assay type: cell-based; details: 4 × MIC (mass based; higher value where MIC is a range)

Substance | Diameter of Zone of Inhibition (ZOI) (A. baumannii ATCC 19606 [1]) [cm] | Minimum inhibitory concentration against Ab ATCC 19606 (MIC) (Ab ATCC 19606) | Diameter of Zone of Inhibition (ZOI) (P. aeruginosa ATCC 27853) [cm] | Time to inhibit the growth of bacteria to levels approaching the detection limit (A. baumannii ATCC 19606 [2])
colistin | 1.8 | 1* mg/L | 1.8 | 
colistin methanesulfonate [CMS] | 1.8 | 16* mg/L | 1.7 | around 6 h
